Measured values from different studies.
PRKCB: Protein kinase C beta type (PRKCB, Homo sapiens, UniProt P05771)
KMT5A: N-lysine methyltransferase KMT5A (KMT5A, Homo sapiens, UniProt Q9NQR1)
HTR3A: 5-hydroxytryptamine receptor 3A (HTR3A, Homo sapiens, UniProt P46098)
CCKAR: Cholecystokinin receptor type A (CCKAR, Homo sapiens, UniProt P32238)
LATS1: Serine/threonine-protein kinase LATS1 (LATS1, Homo sapiens, UniProt O95835)

The inhibition of `COc1ccc(C(=O)c2coc3c2C(=O)C(=O)C=C3)cc1` is reported as at least 100% (Peptide deformylase, mitochondrial (Homo sapiens, UniProt Q9HBH1); enzyme activity; inhibitor; 100 µM).
For `CCCCCCCCCCCCCCCc1cccc(O)c1C(=O)O`, the inhibition was about 60% (Histone acetyltransferase p300 (EP300, Homo sapiens, UniProt Q09472); enzyme activity; inhibitor; fluorescence; 52 µM).
`CSc1nc(C)c(-c2ccnc(Nc3ccc(N4CCOCC4)cc3)c2)[nH]1` has an inhibition of 1.3% (PRKCB; enzyme activity; inhibitor; 10 µM).
For `O=c1c(-c2cc(O)c(O)c(O)c2)coc2cc(O)c(O)c(O)c12`, the inhibition was 9% (KMT5A; cell-free assay; 10 µM).
`CCN(CC)CCNC(=O)c1c(C)[nH]c(/C=C2\C(=O)Nc3ccc(F)cc32)c1C` gave an inhibition of 1% (cAMP-dependent protein kinase catalytic subunit alpha (PRKACA, Bos taurus, UniProt P00517); enzyme activity; inhibitor; 10 µM).
`COc1cc2ncnc(Nc3ccc(Oc4ccccc4)c(C)c3C)c2cc1OC` has an inhibition of 9% (PRKCB; enzyme activity; inhibitor; 1 µM).
For `O=C1C=CC(=O)c2c(O)cccc21`, the inhibition was 19% (KMT5A; cell-free assay; 10 µM).
For `O=C(c1ccc(F)cc1)N(Cc1ccccc1)C1CCCCC1`, the inhibition was -1% (HTR3A; ligand displacement; 10 µM).
`CN(C)C1CCN(CC#Cc2nn(C3CCCC3)c3nc(NCc4ccccc4)ncc23)C1` (centres unmarked) gave an inhibition of 12% (cAMP-dependent protein kinase catalytic subunit alpha (PRKACA, Homo sapiens, UniProt P17612); enzyme activity; inhibitor; FRET; 10 µM).
With `O=C(O)CCCCCCCCCCCC[C@@H]1C=CCC1` the inhibition was -10% (KMT5A; cell-free assay; 10 µM).
With `CCCS(=O)(=O)Nc1ccc(F)c(C(=O)c2c[nH]c3ncc(-c4ccc(Cl)cc4)cc23)c1F` the inhibition was under 20% (PRKCB; enzyme activity; inhibitor; 1 µM).
With `CN(C)c1ccc2nc3ccc(=[N+](C)C)cc-3sc2c1` the inhibition was 43% (KMT5A; cell-free assay; 10 µM).
With `COc1cc(NC(C)=O)c(Cl)cc1C(=O)Nc1nccs1` the inhibition was -9.3% (CCKAR; cell-free assay; 10 µM).
For `CN(C)c1ccc(C(=C2C=CC(=[N+](C)C)C=C2)c2ccc(N(C)C)cc2)cc1`, the inhibition was 97% (KMT5A; cell-free assay; 10 µM).
The inhibition of `CCN1CCN(Cc2ccc(NC(=O)c3ccc(C)c(Oc4ccnc5[nH]ccc45)c3)cc2C(F)(F)F)CC1` is reported as -11.6% (Receptor-interacting serine/threonine-protein kinase 4 (RIPK4, Homo sapiens, UniProt P57078); target engagement in cells; inhibitor; chemoproteomics; A-375; 5 µM).
The inhibition of `O=C1c2c(O)cccc2Cc2cccc(O)c21` is reported as 19% (KMT5A; cell-free assay; 10 µM).
The inhibition of `Cn1cnc(Br)c1C1=CN(c2ncnc3[nH]cnc23)CCS1` is reported as 97.3% (LATS1; enzyme activity; inhibitor; radiometric; 2 µM).
With `Cc1ccc(Nc2nccc(N(C)c3ccc4c(C)n(C)nc4c3)n2)cc1S(N)(=O)=O` the inhibition was -7% (cAMP-dependent protein kinase catalytic subunit alpha (PRKACA, Bos taurus, UniProt P00517); enzyme activity; inhibitor; 0.3 µM).
`Cc1cc(-c2ccc(/N=N/c3ccc4c(S(=O)(=O)O)cc(S(=O)(=O)O)c(N)c4c3O)c(C)c2)ccc1/N=N/c1ccc2c(S(=O)(=O)O)cc(S(=O)(=O)O)c(N)c2c1O` gave an inhibition of 78% (KMT5A; cell-free assay; 10 µM).
`Cn1cncc1C1=CN(c2ncnc3[nH]cnc23)CCS1` has an inhibition of 35% (LATS1; enzyme activity; inhibitor; radiometric; 50 nM).
`Oc1cccc(Nc2nc(-c3ccc(F)cc3F)cs2)c1` gave an inhibition of 0.9% (HTR3A; ligand displacement; radioligand; 10 µM).
With `COc1cc(-c2cc(-c3ccc(N4CCNCC4)cc3)cnc2N)cc(OC)c1OC` the inhibition was 57% (Tyrosine-protein kinase ABL1 (ABL1, Homo sapiens, UniProt P00519, T315I); enzyme activity; inhibitor; 1 µM).
The inhibition of `CCN1CCN(Cc2ccc(NC(=O)c3ccc(C)c(/C=C/c4cnc5[nH]ccc5c4OC)c3)cc2C(F)(F)F)CC1` is reported as -18.6% (Serine/threonine-protein kinase greatwall (MASTL, Homo sapiens, UniProt Q96GX5); target engagement in cells; inhibitor; chemoproteomics; A-375; 5 µM).
With `O=C1N=C(N2CCCCN2)S/C1=C\c1ccc(F)cc1O` the inhibition was 10% (CCKAR; ligand displacement; radioligand; 10 µM).
For `Ic1cccc2cnccc12`, the inhibition was -2% (Nicotinamide phosphoribosyltransferase (NAMPT, Homo sapiens, UniProt P43490); enzyme activity; inhibitor; 10 µM).
The inhibition of `CSCCC(NC=O)C(=O)NC(C)C(=O)O` (centres unmarked) is reported as 33% (KMT5A; cell-free assay; 10 µM).
